# Assay results from ChEMBL document CHEMBL4819040, “Limonoids from Guarea guidonia and Cedrela odorata: Heat Shock Protein 90 (Hsp90) Modulator Properties of Chisomicine D” (J Nat Prod, 2021).
# The source made the active and inactive calls. No cut-off for these calls is given here.
# Experiments:
# [1] = target: T1, Heat shock protein HSP 90-alpha (Homo sapiens, UniProt P07900); experiment: Binding affinity to recombinant human HSP90alpha by surface plasmon resonance analysis
# U-937 [2] = experiment: Induction of cell cycle arrest in human U937 cells assessed as G1 phase cells at 20 uM incubated for 48 hrs PI staining based flow cytometric analysis (reference value: 60.8 %); format: functional
# [3] = target: T1, Heat shock protein HSP 90-alpha; experiment: Effect on HSP90alpha in human U-937 cells assessed as p-JNK p54 protein level at 10 uM after 48 hrs by Western blot analysis (reference value: 2.22); format: cell-based; conditions: filed as modulator
# Outline: (§1)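 U937 cells (RPMI 1640, 10% FBS, 37 °C, 5% CO2) treated 48 h at 10, 20 or 30 μM, DMSO vehicle ≤0.3%. RIPA lysates, Bradford protein assay, SDS-PAGE, nitrocellulose, HRP secondary with ECL detection. GAPDH loading control, densitometry normalized. Run in duplicate.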
# [4] = target: T1, Heat shock protein HSP 90-alpha; experiment: Effect on HSP90alpha in human U-937 cells assessed as HSP90 protein level at 10 uM after 48 hrs by Western blot analysis (reference value: 1.12); format: cell-based; conditions: filed as modulator; outline: as §1
# [5] = target: T1, Heat shock protein HSP 90-alpha; experiment: Effect on HSP90alpha in human U-937 cells assessed as HSP70 protein level at 10 uM after 48 hrs by Western blot analysis (reference value: 0.83); format: cell-based; conditions: filed as modulator; outline: as §1
# [6] = target: T1, Heat shock protein HSP 90-alpha; experiment: Inhibition of HSP90alpha (unknown origin) at 10 to 20 uM; conditions: dose 10-20 µM
# [7] = target: T1, Heat shock protein HSP 90-alpha; experiment: Effect on HSP90alpha in human U-937 cells assessed as JNK p46 protein level at 20 uM after 48 hrs by Western blot analysis (reference value: 1.22); format: cell-based; conditions: filed as modulator; outline: as §1
# U-937 [8] = experiment: Induction of cell cycle arrest in human U937 cells assessed as increase in cells at G2 phase at 20 uM incubated for 48 hrs PI staining based flow cytometric analysis (reference value: 11.1 %); format: functional
# U-937 [9] = experiment: Induction of cell cycle arrest in human U937 cells assessed as CDC2 protein expression at 20 uM by Western blotting analysis (reference value: 1.22); format: functional
# Outline: (§2)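 U937 cells given vehicle (DMSO) or 10 or 20 μM. RIPA whole-cell lysates (protease/phosphatase inhibitors) resolved by SDS-PAGE, blotted to nitrocellulose, ECL detection. Targets: pro-caspase 3/caspase 3 or p-CDC2 (p34)/CDC2. Densitometry normalized. Duplicate experiments.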
# [10] = target: T1, Heat shock protein HSP 90-alpha; experiment: Effect on HSP90alpha in human U-937 cells assessed as HSP70 protein level at 20 uM after 48 hrs by Western blot analysis (reference value: 0.83); format: cell-based; conditions: filed as modulator; outline: as §1
# [11] = target: T1, Heat shock protein HSP 90-alpha; experiment: Effect on HSP90alpha in human U-937 cells assessed as HSP90 protein level at 20 uM after 48 hrs by Western blot analysis (reference value: 1.12); format: cell-based; conditions: filed as modulator; outline: as §1
# [12] = target: T1, Heat shock protein HSP 90-alpha; experiment: Effect on HSP90alpha in human U-937 cells assessed as JNK p54 protein level at 10 uM after 48 hrs by Western blot analysis (reference value: 2.45); format: cell-based; conditions: filed as modulator; outline: as §1
# U-937 [13] = experiment: Induction of apoptosis in human U-937 cells assessed as late apoptotic cells at 20 uM after 48 hrs by AnnexinV-FITC/propidium iodide staining based flow cytometry (reference value: 12.4 %); format: functional
# [14] = target: T1, Heat shock protein HSP 90-alpha; experiment: Effect on HSP90alpha in human U-937 cells assessed as HSP70 protein level at 30 uM after 48 hrs by Western blot analysis (reference value: 0.83); format: cell-based; conditions: filed as modulator; outline: as §1
# [15] = target: T1, Heat shock protein HSP 90-alpha; experiment: Effect on HSP90alpha in human U-937 cells assessed as ERK2 protein level at 20 uM after 48 hrs by Western blot analysis (reference value: 0.69); format: cell-based; conditions: filed as modulator; outline: as §1
# U-937 [16] = experiment: Induction of cell cycle arrest in human U937 cells assessed as decrease in cells at S phase at 20 uM incubated for 48 hrs PI staining based flow cytometric analysis (reference value: 23.6 %); format: functional; design: scale not given: the % may be the effect or the level left
# U-937 [17] = experiment: Induction of apoptosis in human U-937 cells assessed as viable cells at 20 uM after 48 hrs by AnnexinV-FITC/propidium iodide staining based flow cytometry (reference value: 82.7 %); format: functional; conditions: read-out: Activity
# [18] = Cytotoxicity against human PBMC cells assessed as cell viability after 48 hrs by MTT assay; format: cell-based
# Outline: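 PBMCs isolated from healthy-donor buffy coats on Ficoll-Hypaque gradients, exposed to 30 μM or DMSO for 48 h. Viability read by MTT (absorbance 550 nm). Technical triplicates, repeated twice.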
# [19] = target: T1, Heat shock protein HSP 90-alpha; experiment: Effect on HSP90alpha in human U-937 cells assessed as HSP90 protein level at 30 uM after 48 hrs by Western blot analysis (reference value: 1.12); format: cell-based; conditions: filed as modulator; outline: as §1
# [20] = target: T1, Heat shock protein HSP 90-alpha; experiment: Effect on HSP90alpha in human U-937 cells assessed as p-JNK p46 protein level at 30 uM after 48 hrs by Western blot analysis (reference value: 1.06); format: cell-based; conditions: filed as modulator; outline: as §1
# [21] = target: T1, Heat shock protein HSP 90-alpha; experiment: Effect on HSP90alpha in human U-937 cells assessed as p-JNK p46 protein level at 10 uM after 48 hrs by Western blot analysis (reference value: 1.06); format: cell-based; conditions: filed as modulator; outline: as §1
# [22] = target: T1, Heat shock protein HSP 90-alpha; experiment: Effect on HSP90alpha in human U-937 cells assessed as JNK p46 protein level at 10 uM after 48 hrs by Western blot analysis (reference value: 1.22); format: cell-based; conditions: filed as modulator; outline: as §1
# U-937 [23] = experiment: Induction of cell cycle arrest in human U937 cells assessed as phosphorylated CDC2 expression at 10 uM by Western blotting analysis (reference value: 1.07); format: functional; outline: as §2
# [24] = target: T1, Heat shock protein HSP 90-alpha; experiment: Effect on HSP90alpha in human U-937 cells assessed as p-JNK p46 protein level at 20 uM after 48 hrs by Western blot analysis (reference value: 1.06); format: cell-based; conditions: filed as modulator; outline: as §1
# U-937 [25] = experiment: Induction of cell cycle arrest in human U937 cells assessed as CDC2 protein expression at 10 uM by Western blotting analysis (reference value: 1.22); format: functional; outline: as §2
# U-937 [26] = experiment: Induction of apoptosis in human U-937 cells assessed as necrotic cells at 20 uM after 48 hrs by AnnexinV-FITC/propidium iodide staining based flow cytometry (reference value: 0 %); format: functional
# [27] = target: T1, Heat shock protein HSP 90-alpha; experiment: Effect on HSP90alpha in human U-937 cells assessed as ERK2 protein level at 30 uM after 48 hrs by Western blot analysis (reference value: 0.69); format: cell-based; conditions: filed as modulator; outline: as §1
# U-937 [28] = experiment: Induction of apoptosis in human U-937 cells assessed as early apoptotic cells at 20 uM after 48 hrs by AnnexinV-FITC/propidium iodide staining based flow cytometry (reference value: 4.90 %); format: functional
# U-937 [29] = experiment: Induction of cell cycle arrest in human U937 cells assessed as phosphorylated CDC2 expression at 20 uM by Western blotting analysis (reference value: 1.07); format: functional; outline: as §2
# [30] = target: T1, Heat shock protein HSP 90-alpha; experiment: Effect on HSP90alpha in human U-937 cells assessed as p-ERK2 protein level at 10 uM after 48 hrs by Western blot analysis (reference value: 1.67); format: cell-based; conditions: filed as modulator; outline: as §1
# [31] = target: T1, Heat shock protein HSP 90-alpha; experiment: Effect on HSP90alpha in human U-937 cells assessed as ERK2 protein level at 10 uM after 48 hrs by Western blot analysis (reference value: 0.69); format: cell-based; conditions: filed as modulator; outline: as §1
# [32] = target: T1, Heat shock protein HSP 90-alpha; experiment: Effect on HSP90alpha in human U-937 cells assessed as JNK p46 protein level at 30 uM after 48 hrs by Western blot analysis (reference value: 1.22); format: cell-based; conditions: filed as modulator; outline: as §1
# U-937 [33] = experiment: Induction of apoptosis in human U-937 cells assessed as cleavage of pro-caspase at 20 uM by Western blotting analysis; format: functional, cell-based; outline: as §2
smiles,measurement,setting,value
CC(=O)O[C@H]1C[C@@]2(C)[C@H](C3=CC(=O)O[C@@H]3O)OC(=O)[C@H]3O[C@]32[C@@]2(C)[C@H]1[C@@]1(C)[C@@H](OC(C)=O)CC(=O)OC(C)(C)[C@@H]1C[C@H]2OC(C)=O,Kd,[1],Not Active
CC(=O)O[C@H]1CC(=O)OC(C)(C)[C@@H]2C[C@@H](OC(C)=O)[C@@]3(C)C4=CC[C@@H](C(O)(CO)CCO)[C@]4(C)CC[C@@H]3[C@@]12C (stereo partly specified),Kd,[1],Not Active
COC(=O)C[C@H]1C(C)(C)[C@H](OC(=O)C(O)C(C)C)[C@@H]2C=C3C4CC(=O)O[C@@H](c5ccoc5)[C@]4(C)CC[C@@H]3[C@@]1(C)C2=O (stereo partly specified),Kd,[1],Not Active
C=C(C)C(=O)O[C@@H]1/C=C\[C@]2(O)C3=CC(=O)O[C@@H](c4ccoc4)[C@]3(C)CC[C@]2(O)[C@]2(C)C(=O)C[C@@]1(C)[C@@H]2CC(=O)OC,Kd,[1],Not Active
CC(=O)O[C@H]1C[C@@]2(C)[C@H](C3=CC(=O)O[C@@H]3O)OC(=O)[C@H]3O[C@]32[C@@]2(C)[C@H]1[C@@]1(C)C=CC(=O)OC(C)(C)[C@@H]1C[C@H]2OC(C)=O,Kd,[1],Not Active
CC(=O)O[C@H]1C[C@@]2(C)[C@H](c3ccoc3)OC(=O)[C@H]3O[C@]32[C@@]2(C)[C@H]1[C@@]1(C)[C@@H](OC(C)=O)CC(=O)OC(C)(C)[C@@H]1C[C@H]2OC(C)=O,Kd,[1],Not Active
COC(=O)C[C@H](OC(C)=O)[C@]1(C)[C@H]2[C@@H](OC(C)=O)C[C@@]3(C)[C@H](c4ccoc4)OC(=O)[C@H]4O[C@]43[C@]2(C)[C@H](OC(C)=O)C[C@H]1C(C)(C)O,Kd,[1],Not Active
C/C=C(\C)C(=O)O[C@@H]1/C=C\C2=C3CC(=O)O[C@@H](c4ccoc4)[C@]3(C)CC[C@]2(O)[C@]2(C)C(=O)C[C@@]1(C)[C@@H]2CC(=O)OC (relative stereo),Kd,[1],Not Active
C/C=C(\C)C(=O)O[C@@H]1/C=C\[C@]2(O)C3=CC(=O)O[C@@H](c4ccoc4)[C@]3(C)CC[C@]2(O)[C@]2(C)C(=O)C[C@@]1(C)[C@@H]2CC(=O)OC (relative stereo),Activity,U-937 [2],53.1%
same,fold change (FC),[3],1.45
same,fold change (FC),[4],1.21
same,fold change (FC),[5],1.3
same,inhibition,[6],inactive
same,fold change (FC),[7],0.92
same,Activity,U-937 [8],16.7%
same,fold change (FC),U-937 [9],0.58
same,fold change (FC),[10],0.91
same,fold change (FC),[11],0.82
same,fold change (FC),[12],1.18
same,Activity,U-937 [13],28.3%
same,fold change (FC),[14],1
same,fold change (FC),[15],1.17
same,Activity,U-937 [16],12.3%
same,viability at 20 µM,U-937 [17],63.1%
same,Activity,[18],Non-Toxic
same,fold change (FC),[19],0.93
same,fold change (FC),[20],0.95
same,fold change (FC),[21],0.97
same,fold change (FC),[22],1.13
same,fold change (FC),U-937 [23],0.84
same,fold change (FC),[24],1.01
same,fold change (FC),U-937 [25],1.18
same,Activity,U-937 [26],0%
same,fold change (FC),[27],1.03
same,Activity,U-937 [28],8.62%
same,fold change (FC),U-937 [29],1.09
same,fold change (FC),[30],2.12
same,fold change (FC),[31],1.17
same,fold change (FC),[32],0.65
same,Activity,U-937 [33],Active
COC(=O)C[C@H]1C(C)(C)[C@H](O)[C@@H]2CC3=C4CC(=O)O[C@@H](c5ccoc5)[C@]4(C)CC[C@@H]3[C@@]1(C)C2=O [PROCERANOLIDE],Kd,[1],Not Active
